{"source": "ChEMBL document CHEMBL3244344", "about": "“Nucleoside conjugates as potential antitumor agents. 2. Synthesis and biological activity of 1-(beta-D-arabinofuranosyl)cytosine conjugates of prednisolone and prednisone” (J Med Chem, 1979)", "key": {"[1]": {"test_system": "L1210", "test": "Antitumor activity against mouse L1210 cells allografted in C3D2F1/J mouse assessed as increase in life span at 27 mg/kg, ip qd administered for 5 days relative to control", "assay_type": "functional", "conditions": "120 h, route intraperitoneal"}, "[2]": {"test_system": "Mus musculus", "test": "Toxicity in C3D2F1/J mouse allografted with mouse L1210 cells assessed as body weight change at 27 mg/kg, ip qd administered for 5 days measured on day 8 (reference value: 1.81 +/- 0.79 g)", "assay_type": "organism-based", "parameters": "dose 27 mg/kg, route intraperitoneal", "conditions": "in vivo, 120 h"}, "[3]": {"test_system": "L1210", "test": "Antitumor activity against mouse L1210 cells allografted in C3D2F1/J mouse assessed as median survival time at 27 mg/kg, ip qd administered for 5 days (reference value: 10 days)", "assay_type": "functional", "conditions": "route intraperitoneal"}, "[4]": {"test_system": "L1210", "test": "Cytotoxicity against mouse L1210 cells assessed as growth inhibition measured at 72 hrs by trypan blue exclusion assay", "assay_type": "functional", "conditions": "L1210, 72 h, read-out: ED50 (the source's name)", "outline": "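L1210 mouse lymphoid leukemia cells seeded at 2–3 × 10⁵ cells/mL in RPMI 1640 + 10% fetal calf serum with compound (from Me2SO stock, final Me2SO 0.5%, compound 100 μM or lower). Viable cells counted by 0.05% Trypan blue exclusion in a hemocytometer at 24, 48, 72 h. Treated/untreated density ratio. ED50 at 72 h interpolated from response curves of three separate experiments.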"}, "[5]": {"test_system": "L1210", "test": "Antitumor activity against mouse L1210 cells allografted in C3D2F1/J mouse assessed as median survival time at 25 mg/kg, ip qd administered for 5 days (reference value: 9 days)", "assay_type": "functional", "conditions": "route intraperitoneal"}, "[6]": {"test_system": "L1210", "test": "Antitumor activity against mouse L1210 cells allografted in C3D2F1/J mouse assessed as median survival time at 50 mg/kg, ip qd administered for 5 days (reference value: 9 days)", "assay_type": "functional", "conditions": "route intraperitoneal"}, "[7]": {"test_system": "L1210", "test": "Antitumor activity against mouse L1210 cells allografted in C3D2F1/J mouse assessed as median survival time at 75 mg/kg, ip qd administered for 5 days (reference value: 9 days)", "assay_type": "functional", "conditions": "route intraperitoneal"}, "[8]": {"test": "Drug degradation assessed as ara-C formation at 5 umol at pH 9 after 24 hrs by UV analysis in presence of Crotalus adamanteus 5'-nucleotidase", "assay_type": "physicochemical", "conditions": "buffer, pH 9, 24 h", "outline": "(§1)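 Crude Crotalus adamanteus venom: 5 μmol conjugate in Tris-HCl buffer (pH 8.8) with 2.5 mg venom, 0.5 mL total, incubated 37 °C for 24 h. Products were resolved by paper chromatography alongside authentic markers.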"}, "[9]": {"test_system": "L1210", "test": "Antitumor activity against mouse L1210 cells allografted in C3D2F1/J mouse assessed as increase in life span at 75 mg/kg, ip qd administered for 5 days relative to control", "assay_type": "functional", "conditions": "120 h, route intraperitoneal"}, "[10]": {"test_system": "L1210", "test": "Antitumor activity against mouse L1210 cells allografted in C3D2F1/J mouse assessed as increase in life span at 100 mg/kg, ip qd administered for 5 days relative to control", "assay_type": "functional", "conditions": "120 h, route intraperitoneal"}, "[11]": {"test_system": "L1210", "test": "Antitumor activity against mouse L1210 cells allografted in C3D2F1/J mouse assessed as increase in life span at 50 mg/kg, ip qd administered for 5 days relative to control", "assay_type": "functional", "conditions": "120 h, route intraperitoneal"}, "[12]": {"test": "Drug degradation in baboon plasma at 5 umol at 37 degC after 24 hrs by UV analysis", "assay_type": "ADME, cell-free", "conditions": "papio anubis, read-out: Drug degradation", "outline": "(§2)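 5 μmol conjugate in 0.5 mL fresh baboon plasma, incubated at 37 °C for 24 h. Intact conjugate and products were separated by paper chromatography with authentic markers.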"}, "[13]": {"test": "Hydrolytic stability of the compound assessed as remaining compound level at 5 umol at pH 4.8 at 25 degC after 24 hrs by UV analysis in presence of wheat germ acid phosphatase", "assay_type": "physicochemical", "conditions": "read-out: Stability", "outline": "(§3)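 5 μmol conjugate in NaOAc buffer (pH 4.8) with 3 mg crude wheat germ acid phosphatase, 0.5 mL total, held at 25 °C for 24 h. Products were separated by paper chromatography against authentic markers.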"}, "[14]": {"test_system": "Mus musculus", "test": "Toxicity in C3D2F1/J mouse allografted with mouse L1210 cells assessed as body weight change at 50 mg/kg, ip qd administered for 5 days measured on day 8 (reference value: 1.81 +/- 0.79 g)", "assay_type": "organism-based", "parameters": "dose 50 mg/kg, route intraperitoneal", "conditions": "in vivo, 120 h"}, "[15]": {"test": "Metabolic stability in baboon plasma assessed as remaining compound level at 5 umol at 37 degC after 24 hrs by UV analysis", "assay_type": "ADME, cell-free", "conditions": "papio anubis, read-out: Stability", "outline": "as §2"}, "[16]": {"test": "Drug degradation assessed as compound hydrolysis at 5 umol at pH 4.8 at 25 degC after 24 hrs by UV analysis in presence of wheat germ acid phosphatase", "assay_type": "physicochemical", "conditions": "read-out: Drug degradation", "outline": "as §3"}, "[17]": {"test": "Hydrolytic stability of the compound at 5 umol at pH 8 at 25 degC after 24 hrs by UV analysis in presence of bacterial alkaline phosphatase", "assay_type": "physicochemical", "conditions": "isolated protein, pH 8, 24 h", "outline": "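5 μmol conjugate in Tris-HCl (pH 8.0) with bacterial alkaline phosphatase suspension, 0.5 mL total, incubated at 25 °C for 24 h. Paper chromatography against authentic markers.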"}, "[18]": {"test_system": "L1210", "test": "Antitumor activity against mouse L1210 cells allografted in C3D2F1/J mouse assessed as median survival time at 100 mg/kg, ip qd administered for 5 days (reference value: 9 days)", "assay_type": "functional", "conditions": "route intraperitoneal"}, "[19]": {"test_system": "Mus musculus", "test": "Toxicity in C3D2F1/J mouse allografted with mouse L1210 cells assessed as body weight change at 75 mg/kg, ip qd administered for 5 days measured on day 8 (reference value: 1.81 +/- 0.79 g)", "assay_type": "organism-based", "parameters": "dose 75 mg/kg, route intraperitoneal", "conditions": "in vivo, 120 h"}, "[20]": {"test": "Drug degradation assessed as steroid formation at 5 umol at pH 9 after 24 hrs by UV analysis in presence of Crotalus adamanteus 5'-nucleotidase", "assay_type": "physicochemical", "conditions": "buffer, pH 9, 24 h", "outline": "as §1"}, "[21]": {"test_system": "Mus musculus", "test": "Toxicity in C3D2F1/J mouse allografted with mouse L1210 cells assessed as body weight change at 25 mg/kg, ip qd administered for 5 days measured on day 8 (reference value: 1.81 +/- 0.79 g)", "assay_type": "organism-based", "parameters": "dose 25 mg/kg, route intraperitoneal", "conditions": "in vivo, 120 h"}, "[22]": {"test_system": "Mus musculus", "test": "Toxicity in C3D2F1/J mouse allografted with mouse L1210 cells assessed as body weight change at 100 mg/kg, ip qd administered for 5 days measured on day 8 (reference value: 1.81 +/- 0.79 g)", "assay_type": "organism-based", "parameters": "dose 100 mg/kg, route intraperitoneal", "conditions": "in vivo, 120 h"}, "[23]": {"test_system": "L1210", "test": "Antitumor activity against mouse L1210 cells allografted in C3D2F1/J mouse assessed as increase in life span at 25 mg/kg, ip qd administered for 5 days relative to control", "assay_type": "functional", "conditions": "120 h, route intraperitoneal"}}, "data": [{"molecule": "C[C@]12C=CC(=O)C=C1CC[C@@H]1[C@@H]2C(=O)C[C@@]2(C)[C@H]1CC[C@]2(O)C(=O)CO", "note": "[PREDNISONE]", "values": [{"measurement": "ILS at 27 mg/kg", "setting": "[1]", "result": -5, "unit": "%"}, {"measurement": "Activity", "setting": "[2]", "result": -1.01, "unit": "g"}, {"measurement": "MST", "setting": "[3]", "result": 9.5, "unit": "days"}, {"measurement": "EC50", "setting": "[4]", "result": "> 100", "unit": "µM"}]}, {"molecule": "C[C@]12C=CC(=O)C=C1CC[C@@H]1[C@@H]2[C@@H](O)C[C@@]2(C)[C@H]1CC[C@]2(O)C(=O)CO", "note": "[PREDNISOLONE]", "values": [{"measurement": "ILS at 27 mg/kg", "setting": "[1]", "result": -5, "unit": "%"}, {"measurement": "Activity", "setting": "[2]", "result": -0.85, "unit": "g"}, {"measurement": "MST", "setting": "[3]", "result": 9.5, "unit": "days"}, {"measurement": "EC50", "setting": "[4]", "result": 100, "unit": "µM"}]}, {"molecule": "C[C@]12C=CC(=O)C=C1CC[C@@H]1[C@@H]2[C@@H](O)C[C@@]2(C)[C@H]1CC[C@]2(O)C(=O)CO[P+]([O-])(O)OC[C@H]1O[C@@H](n2ccc(N)nc2=O)[C@@H](O)[C@@H]1O", "note": "(stereo partly drawn)", "values": [{"measurement": "MST", "setting": "[5]", "result": 15.5, "unit": "days"}, {"measurement": "MST", "setting": "[6]", "result": 17, "unit": "days"}, {"measurement": "MST", "setting": "[7]", "result": 16, "unit": "days"}, {"measurement": "Drug degradation", "setting": "[8]", "result": 50, "unit": "%"}, {"measurement": "ILS at 75 mg/kg", "setting": "[9]", "result": 77.8, "unit": "%"}, {"measurement": "ILS at 100 mg/kg", "setting": "[10]", "result": 16.7, "unit": "%"}, {"measurement": "ILS at 50 mg/kg", "setting": "[11]", "result": 88.9, "unit": "%"}, {"measurement": "metabolised at 24 h, 5 umol", "setting": "[12]", "result": 39, "unit": "%"}, {"measurement": "remaining at 24 h, 5 umol", "setting": "[13]", "result": 8, "unit": "%"}, {"measurement": "Activity", "setting": "[14]", "result": -0.28, "unit": "g"}, {"measurement": "remaining at 24 h, 5 umol", "setting": "[15]", "result": 44, "unit": "%"}, {"measurement": "metabolised at 24 h, 5 umol", "setting": "[16]", "result": 86, "unit": "%"}, {"measurement": "Stability", "setting": "[17]", "result": "Stable"}, {"measurement": "MST", "setting": "[18]", "result": 10.5, "unit": "days"}, {"measurement": "Activity", "setting": "[19]", "result": -0.71, "unit": "g"}, {"measurement": "Drug degradation", "setting": "[20]", "result": 50, "unit": "%"}, {"measurement": "Activity", "setting": "[21]", "result": -0.07, "unit": "g"}, {"measurement": "EC50", "setting": "[4]", "result": 0.05, "unit": "µM"}, {"measurement": "Activity", "setting": "[22]", "result": -1.5, "unit": "g"}, {"measurement": "ILS at 25 mg/kg", "setting": "[23]", "result": 72.7, "unit": "%"}]}]}
